Experimental data: ChEMBL document CHEMBL4680118, “Cerpegin-derived furo[3,4-c]pyridine-3,4(1H,5H)-diones enhance cellular response to interferons by de novo pyrimidine biosynthesis inhibition” (Eur J Med Chem, 2020)
Active and inactive are the calls of the source. The calls are words filed in the database; no cut-off is given here.

Assays:
Type in all cases: cell-based
[1] = biological target: T1, Dihydroorotate dehydrogenase (quinone), mitochondrial (Homo sapiens, UniProt Q02127); assay: Inhibition of DHODH in human HEK293 cells transfected with ISRE-luciferase reporter gene assessed as increase in 125 IU/ml IFN-alpha stimulated IFITM3 mRNA expression at 80 uM measured after 16 hrs by RT-qPCR analysis relative to control
T1 sequence (Q02127 whole entry): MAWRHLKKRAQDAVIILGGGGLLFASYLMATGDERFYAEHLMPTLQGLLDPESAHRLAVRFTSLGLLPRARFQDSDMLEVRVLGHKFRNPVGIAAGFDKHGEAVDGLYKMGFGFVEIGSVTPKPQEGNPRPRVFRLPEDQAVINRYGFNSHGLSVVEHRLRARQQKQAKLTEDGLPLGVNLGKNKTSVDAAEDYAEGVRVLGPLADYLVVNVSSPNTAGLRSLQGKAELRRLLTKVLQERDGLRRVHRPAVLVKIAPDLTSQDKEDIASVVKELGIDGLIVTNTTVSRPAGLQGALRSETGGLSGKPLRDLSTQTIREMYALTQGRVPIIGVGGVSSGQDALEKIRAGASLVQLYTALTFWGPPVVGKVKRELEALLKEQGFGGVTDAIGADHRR
Procedure, shortened: (§1)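 ISRE-Luc HEK cells co-treated with increasing IFN-α concentrations and DMSO or compound (80 µM) for 16 h. Total RNA extracted from 2×10^5 cells with DNase step; qPCR 35 cycles. CT values normalized to RPL13A and unstimulated controls (2^-ΔΔCT), expressed as fold change versus DMSO alone. Three independent experiments; two-way ANOVA with Bonferroni.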

[2] = biological target: T1, Dihydroorotate dehydrogenase (quinone), mitochondrial; assay: Inhibition of DHODH in human HEK293 cells transfected with ISRE-luciferase reporter gene assessed as increase in 125 IU/ml IFN-alpha stimulated IFIT5 mRNA expression at 80 uM measured after 16 hrs by RT-qPCR analysis relative to control; procedure, shortened: as §1
[3] = biological target: T1, Dihydroorotate dehydrogenase (quinone), mitochondrial; assay: Inhibition of DHODH in human HEK-293 cells transfected with ISRE-luciferase reporter gene assessed as increase in 150 IU/ml IFN-alpha mediated cellular response at 80 uM in presence of AZD6738 ATR inhibitor measured after 24 hrs by luciferase reporter gene assay; conditions: HEK293
Procedure, shortened: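 ISRE-Luc HEK-293 cells given IFN-α (150 IU/ml) alone or with test compound (80 µM), with or without the MRE11 inhibitor mirin, ATR inhibitor AZD6738, CHK1 inhibitor PF477736 or P300/CBP inhibitor C636. Firefly luciferase read 24 h later, normalized to IFN-α alone. Means ± SD of at least three independent experiments.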

fold change (FC) [1]: 14
fold change (FC) [2]: 4
Activity [3]: inactive
SMILES: O=C1OC2(CCCCC2)c2ccn(C3CC3)c(=O)c21
